The record followed here is ChEMBL document CHEMBL1649538 (2009).

Values after ≈ are worked out from the molar mass of the structure shown.

Holding throughout (format): functional
Assay [1] deals with Staphylococcus epidermidis. Kind of assay: Antibacterial activity against slime-negative Staphylococcus epidermidis M7 assessed as inhibition of biofilm formation after 24 hrs by CLSI method. Put shortly:
(§1)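 Modified Calgary pin-lid device. Inoculum of 7 log10 CFU/ml was prepared by direct colony suspension from 24-h TSA growth. Biofilm grew on pins for 24 h at 35°C on a rocking table in TSB with 1% glucose and 2% NaCl. Pins were rinsed three times in PBS and exposed 24 h at 35°C to serial antibiotic dilutions. MBIC is the last well without visible growth. Quadruplicate.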

Assay [2] relates to Staphylococcus epidermidis. Kind of assay: Antibacterial activity against slime-negative Staphylococcus epidermidis M7 assessed as induction of biofilm eradication after 24 hrs by CLSI method. Put shortly:
(§2)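 Pin-lid biofilms were grown 24 h at 35°C in TSB with 1% glucose and 2% NaCl (7 log10 CFU/ml start), rinsed in PBS, and exposed 24 h at 35°C to serial antibiotic dilutions. Pin bacteria were dispersed by sonication and vortexing. Counts were plated in duplicate on TSA (detection limit 2.4 CFU/ml) or read as turbidity at 570 nm. Quadruplicate.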

For assay [3], the system named is Staphylococcus epidermidis. Put plainly: Antibacterial activity against Staphylococcus epidermidis RP62A after 24 hrs by CLSI method.
The test system of assay [4] is Staphylococcus epidermidis. Kind of assay: Antibacterial activity against Staphylococcus epidermidis RP62A assessed as inhibition of biofilm formation after 24 hrs by CLSI method. Put shortly: as §1
For assay [5], the system named is Staphylococcus epidermidis. Put plainly: Antibacterial activity against Staphylococcus epidermidis RP62A assessed as induction of biofilm eradication after 24 hrs by CLSI method. The gist of the method: as §2
The subject of assay [6] is Staphylococcus aureus. Put plainly: Antibacterial activity against Staphylococcus aureus ATCC 35556 after 24 hrs by CLSI method. The note with it: ATCC 35556, 24 h. Put shortly: (§3)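 Conventional MIC determined in duplicate following CLSI dilution guidelines, with cultures incubated at 35°C.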
Assay [7] deals with Staphylococcus aureus. Put plainly: Antibacterial activity against Staphylococcus aureus ATCC 35556 assessed as inhibition of biofilm formation after 24 hrs by CLSI method. Put shortly:
as §1

Assay [8] relates to Staphylococcus aureus. Kind of assay: Antibacterial activity against Staphylococcus aureus ATCC 35556 assessed as induction of biofilm eradication after 24 hrs by CLSI method. Put shortly:
as §2

Assay [9] deals with Enterococcus faecalis. Put plainly: Antibacterial activity against Enterococcus faecalis ATCC 29212 after 24 hrs by CLSI method. The following applies: ATCC 29212, 24 h. Put shortly: as §3
Assay [10] has as its system Enterococcus faecalis. Put plainly: Antibacterial activity against Enterococcus faecalis ATCC 29212 assessed as inhibition of biofilm formation after 24 hrs by CLSI method. The gist of the method: as §1
Assay [11] deals with Enterococcus faecalis. Kind of assay: Antibacterial activity against Enterococcus faecalis ATCC 29212 assessed as induction of biofilm eradication after 24 hrs by CLSI method. Put shortly:
as §2

The subject of assay [12] is Staphylococcus aureus. Kind of assay: Antibacterial activity against methicillin-susceptible Staphylococcus aureus L2 after 24 hrs by CLSI method. The note with it: L2, 24 h. The gist of the method:
as §3

The test system of assay [13] is Staphylococcus aureus. Kind of assay: Antibacterial activity against methicillin-susceptible Staphylococcus aureus L2 assessed as inhibition of biofilm formation after 24 hrs by CLSI method. The gist of the method: as §1
Assay [14] relates to Staphylococcus aureus. Kind of assay: Antibacterial activity against methicillin-susceptible Staphylococcus aureus L2 assessed as induction of biofilm eradication after 24 hrs by CLSI method. The gist of the method:
as §2

For assay [15], the system named is Staphylococcus aureus. Put plainly: Antibacterial activity against methicillin-resistant Staphylococcus aureus L32 after 24 hrs by CLSI method. The following applies: L32, 24 h. The gist of the method: as §3
Assay [16] concerns Staphylococcus aureus. Kind of assay: Antibacterial activity against methicillin-resistant Staphylococcus aureus L32 assessed as inhibition of biofilm formation after 24 hrs by CLSI method. The gist of the method: as §1
Assay [17] relates to Staphylococcus aureus. Kind of assay: Antibacterial activity against methicillin-resistant Staphylococcus aureus L32 assessed as induction of biofilm eradication after 24 hrs by CLSI method. The gist of the method:
as §2

Assay [18] relates to Staphylococcus aureus. Kind of assay: Antibacterial activity against methicillin-resistant Staphylococcus aureus L83 after 24 hrs by CLSI method. The following applies: L83, 24 h. The gist of the method: as §3
For assay [19], the system named is Staphylococcus aureus. Kind of assay: Antibacterial activity against methicillin-resistant Staphylococcus aureus L83 assessed as inhibition of biofilm formation after 24 hrs by CLSI method. The gist of the method: as §1
For assay [20], the system named is Staphylococcus aureus. Kind of assay: Antibacterial activity against methicillin-resistant Staphylococcus aureus L83 assessed as induction of biofilm eradication after 24 hrs by CLSI method. The gist of the method:
as §2

Assay [21] concerns Staphylococcus aureus. Kind of assay: Antibacterial activity against methicillin-resistant Staphylococcus aureus by broth microdilution method.
For assay [22], the system named is Staphylococcus epidermidis. Put plainly: Antibacterial activity against slime-negative Staphylococcus epidermidis M7 after 24 hrs by CLSI method. The note with it: M7, 24 h.

As to `CN[C@H](CC(C)C)C(=O)N[C@H]1C(=O)N[C@@H](CC(N)=O)C(=O)N[C@H]2C(=O)N[C@H]3C(=O)N[C@H](C(=O)N[C@H](C(=O)O)c4cc(O)cc(O)c4-c4cc3ccc4O)[C@H](O)c3ccc(c(Cl)c3)Oc3cc2cc(c3O[C@@H]2O[C@H](CO)[C@@H](O)[C@H](O)[C@H]2O[C@H]2C[C@](C)(N)[C@H](O)[C@H](C)O2)Oc2ccc(cc2Cl)[C@H]1O` [VANCOMYCIN], the MBIC worked out at 8 µg/mL in [1]; 4 µg/mL in [4]; 16 µg/mL in the assay on Staphylococcus aureus [7]; 16 µg/mL in the assay with Enterococcus faecalis [10]; 16 µg/mL with Staphylococcus aureus [13]; 8 µg/mL in the assay with Staphylococcus aureus [16]. Further, the MBIC with Staphylococcus aureus [19] is 4 µg/mL. Further, the MBEC was 2 µg/mL in assay [2]; 4 µg/mL in [5]; greater than 256 µg/mL with Staphylococcus aureus [8]; greater than 256 µg/mL in the assay on Enterococcus faecalis [11]; greater than 256 µg/mL with Staphylococcus aureus [14]; greater than 256 µg/mL in the assay with Staphylococcus aureus [17]. Further, in the assay with Staphylococcus aureus [20], the MBEC was greater than 256 µg/mL. For the same compound, the MBC was 2 µg/mL (≈ 1.38 µM) in [3]; 2 µg/mL (≈ 1.38 µM) against Staphylococcus aureus [6]; 16 µg/mL (≈ 11 µM) with Enterococcus faecalis [9]; 2 µg/mL (≈ 1.38 µM) in the assay on Staphylococcus aureus [12]; 2 µg/mL (≈ 1.38 µM) against Staphylococcus aureus [15]; 2 µg/mL (≈ 1.38 µM) against Staphylococcus aureus [18]. Also, the MIC against Enterococcus faecalis [9] amounted to 2 µg/mL (≈ 1.38 µM).
Regarding `CCCCCCCCCCNCCN[C@@]1(C)C[C@H](O[C@H]2[C@H](Oc3c4cc5cc3Oc3ccc(cc3Cl)[C@@H](O)[C@@H](NC(=O)[C@@H](CC(C)C)NC)C(=O)N[C@@H](CC(N)=O)C(=O)N[C@H]5C(=O)N[C@H]3C(=O)N[C@H](C(=O)N[C@H](C(=O)O)c5cc(O)c(CNCP(=O)(O)O)c(O)c5-c5cc3ccc5O)[C@H](O)c3ccc(c(Cl)c3)O4)O[C@H](CO)[C@@H](O)[C@@H]2O)O[C@@H](C)[C@H]1O` [TELAVANCIN], the MIC in the assay on Staphylococcus aureus [21] stood at 0.06 µg/mL (≈ 0.0342 µM); in assay [22] it was 0.125 µg/mL (≈ 0.0712 µM); in assay [3], 0.125 µg/mL (≈ 0.0712 µM); in the assay with Staphylococcus aureus [6] it was 0.06 µg/mL (≈ 0.0342 µM); against Enterococcus faecalis [9], 0.25 µg/mL (≈ 0.142 µM); with Staphylococcus aureus [12], 0.06 µg/mL (≈ 0.0342 µM). Besides, the MIC came to 0.03 µg/mL (≈ 0.0171 µM) with Staphylococcus aureus [15] and 0.06 µg/mL (≈ 0.0342 µM) against Staphylococcus aureus [18]. The minimum bactericidal concentration (MBC) in [22] turned out to be 0.125 µg/mL (≈ 0.0712 µM); in assay [3], 0.125 µg/mL (≈ 0.0712 µM); against Staphylococcus aureus [6], 0.25 µg/mL (≈ 0.142 µM); in the assay on Enterococcus faecalis [9], 1 µg/mL (≈ 0.57 µM); against Staphylococcus aureus [12], 0.125 µg/mL (≈ 0.0712 µM); against Staphylococcus aureus [15], 0.125 µg/mL (≈ 0.0712 µM). In the assay on Staphylococcus aureus [18], the MBC turned out to be 0.125 µg/mL (≈ 0.0712 µM). Besides, the MBIC worked out at 0.5 µg/mL in assay [1]; 0.5 µg/mL in assay [4]; 0.25 µg/mL in the assay with Staphylococcus aureus [7]; 1 µg/mL with Enterococcus faecalis [10]; 1 µg/mL with Staphylococcus aureus [13]. Besides, the MBEC in assay [2] was 0.5 µg/mL; in assay [5], 1 µg/mL; with Staphylococcus aureus [8], 0.125 µg/mL; with Enterococcus faecalis [11], 1 µg/mL; in the assay on Staphylococcus aureus [14], 1 µg/mL; in the assay with Staphylococcus aureus [17], 2 µg/mL.
